In brackets after ≈: the same amount, converted by molar mass.
What was measured:
[1] = Antiproliferative activity against human skin fibroblast assessed as cell viability at 100 uM by MTT assay; assay type: cell-based; conditions: human skin fibroblasts, read-out: Activity
Summary of the method: (§1)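 MTT viability assay on primary human skin fibroblasts grown in DMEM with 10% FBS and penicillin/streptomycin. Compounds were dissolved in DMSO and given at 1, 50 or 100 µM for 24 h. Cells were washed in HEPES-buffered medium (pH 7.4) and then given MTT 0.5 mg mL⁻¹ for 45 min at 37 °C. Formazan was dissolved in DMSO and read at 570 nm. Viability is % of control; three independent measurements.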

[2] = Lipophilicity, log kw in methanol aqueous system at pH 3.5; assay type: physicochemical
Summary of the method: (§2)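 RP-HPLC on an octadecyl silica column (150 × 4.6 mm, 5 µm) at 22 ± 1 °C, flow 1.0 mL min⁻¹, UV detection at 254 nm. Mobile phase was methanol, acetonitrile or dioxane with water and 0.01 M phosphate buffer pH 3.5 containing 0.05 M DEA. log k_W was extrapolated to pure water by regression.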

HeLa [3] = experiment: Antiproliferative activity against human HeLa cells assessed as cell viability at 1 uM by MTT assay; assay type: functional; conditions: read-out: Activity
Summary of the method: (§3)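 Log-phase cells, kept in supplemented RPMI 1640 (HSF in DMEM/10% FBS) at 37 °C, 5% CO2, were exposed 24 h to 1, 50 or 100 µM compound from DMSO. They were washed, given 0.5 mg/mL MTT in HEPES buffer pH 7.4 for 45 min at 37 °C, and formazan was dissolved in DMSO and read at 570 nm. Values are % viability versus control from three independent measurements.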

[4] = Lipophilicity, log kw in acetonitrile aqueous system at pH 3.5; assay type: physicochemical; summary of the method: as §2
[5] = Antiproliferative activity against human RPMI cells assessed as cell viability at 50 uM by MTT assay; assay type: functional; conditions: read-out: Activity; summary of the method: as §3
[6] = Antiproliferative activity against human skin fibroblast assessed as cell viability at 50 uM by MTT assay; assay type: cell-based; conditions: human skin fibroblasts, read-out: Activity; summary of the method: as §1
[7] = Lipophilicity, log kw in dioxane aqueous system at pH 3.5; assay type: physicochemical; conditions: buffer; summary of the method: as §2
[8] = Antiproliferative activity against human skin fibroblast assessed as cell viability at 1 uM by MTT assay; assay type: cell-based; conditions: human skin fibroblasts, read-out: Activity; summary of the method: as §3
[9] = Antiproliferative activity against human RPMI cells assessed as cell viability at 100 uM by MTT assay; assay type: functional; conditions: read-out: Activity; summary of the method: as §3
HeLa [10] = experiment: Antiproliferative activity against human HeLa cells assessed as cell viability at 100 uM by MTT assay; assay type: functional; conditions: read-out: Activity; summary of the method: as §3
HeLa [11] = experiment: Antiproliferative activity against human HeLa cells assessed as cell viability at 50 uM by MTT assay; assay type: functional; conditions: read-out: Activity; summary of the method: as §3
[12] = Antiproliferative activity against human RPMI cells assessed as cell viability at 1 uM by MTT assay; assay type: functional; conditions: read-out: Activity; summary of the method: as §3
Klebsiella aerogenes [13] = experiment: Antimicrobial activity against Enterobacter aerogenes at 100 ug/mL by disc-diffusion method; assay type: functional; conditions: read-out: IZ
Summary of the method: (§4)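 Kirby–Bauer disc diffusion: 5 mm paper discs soaked in compound solution in DMSO (100 or 200 µg/mL; reference drugs 200 µg/mL) and laid on inoculated Mueller-Hinton agar (bacteria) or Sabouraud agar (C. albicans, Aspergillus). DMSO discs were the control. Plates ran 24 h at 35 °C. Inhibition zone diameter was scored 0–10 mm R, 11–16 mm I, 17–25 mm S; triplicate.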

Streptococcus pyogenes [14] = experiment: Antimicrobial activity against Streptococcus pyogenes at 100 ug/mL by disc-diffusion method; assay type: functional; conditions: read-out: IZ; summary of the method: as §4
Streptococcus pyogenes [15] = experiment: Antimicrobial activity against Streptococcus pyogenes at 200 ug/mL by disc-diffusion method; assay type: functional; conditions: read-out: IZ; summary of the method: as §4
[16] = test system: Staphylococcus epidermidis; experiment: Antimicrobial activity against Staphylococcus epidermidis at 100 ug/mL by disc-diffusion method; assay type: functional; conditions: read-out: IZ; summary of the method: as §4
Klebsiella pneumoniae [17] = experiment: Antimicrobial activity against Klebsiella pneumoniae at 100 ug/mL by disc-diffusion method; assay type: functional; conditions: read-out: IZ; summary of the method: as §4
Klebsiella aerogenes [18] = experiment: Antimicrobial activity against Enterobacter aerogenes at 200 ug/mL by disc-diffusion method; assay type: functional; conditions: read-out: IZ; summary of the method: as §4
Candida albicans [19] = experiment: Antimicrobial activity against Candida albicans ATCC 10231 at 200 ug/mL by disc-diffusion method; assay type: functional; conditions: read-out: IZ; summary of the method: as §4
Staphylococcus aureus [20] = experiment: Antimicrobial activity against Staphylococcus aureus ATCC 25923 at 100 ug/mL by disc-diffusion method; assay type: functional; conditions: read-out: IZ; summary of the method: as §4
Pseudomonas aeruginosa [21] = experiment: Antimicrobial activity against Pseudomonas aeruginosa ATCC 27853 at 100 ug/mL by disc-diffusion method; assay type: functional; conditions: read-out: IZ; summary of the method: as §4
Klebsiella pneumoniae [22] = experiment: Antimicrobial activity against Klebsiella pneumoniae at 200 ug/mL by disc-diffusion method; assay type: functional; conditions: read-out: IZ; summary of the method: as §4
Escherichia coli [23] = experiment: Antimicrobial activity against Escherichia coli ATCC 25922 at 200 ug/mL by disc-diffusion method; assay type: functional; conditions: read-out: IZ; summary of the method: as §4
Pseudomonas aeruginosa [24] = experiment: Antimicrobial activity against Pseudomonas aeruginosa ATCC 27853 at 200 ug/mL by disc-diffusion method; assay type: functional; conditions: read-out: IZ; summary of the method: as §4
Proteus vulgaris [25] = experiment: Antimicrobial activity against Proteus vulgaris at 200 ug/mL by disc-diffusion method; assay type: functional; conditions: read-out: IZ; summary of the method: as §4
[26] = test system: Staphylococcus epidermidis; experiment: Antimicrobial activity against Staphylococcus epidermidis at 200 ug/mL by disc-diffusion method; assay type: functional; conditions: read-out: IZ; summary of the method: as §4
Candida albicans [27] = experiment: Antimicrobial activity against Candida albicans ATCC 10231 at 100 ug/mL by disc-diffusion method; assay type: functional; conditions: read-out: IZ; summary of the method: as §4
Staphylococcus aureus [28] = experiment: Antimicrobial activity against Staphylococcus aureus ATCC 25923 at 200 ug/mL by disc-diffusion method; assay type: functional; conditions: read-out: IZ; summary of the method: as §4
Aspergillus sp. [29] = experiment: Antimicrobial activity against Aspergillus sp. at 100 ug/mL by disc-diffusion method; assay type: functional; conditions: read-out: IZ; summary of the method: as §4
Aspergillus sp. [30] = experiment: Antimicrobial activity against Aspergillus sp. at 200 ug/mL by disc-diffusion method; assay type: functional; conditions: read-out: IZ; summary of the method: as §4
Proteus vulgaris [31] = experiment: Antimicrobial activity against Proteus vulgaris at 100 ug/mL by disc-diffusion method; assay type: functional; conditions: read-out: IZ; summary of the method: as §4
Streptococcus agalactiae [32] = experiment: Antimicrobial activity against Streptococcus agalactiae at 200 ug/mL by disc-diffusion method; assay type: functional; conditions: read-out: IZ; summary of the method: as §4
Escherichia coli [33] = experiment: Antimicrobial activity against Escherichia coli ATCC 25922 at 100 ug/mL by disc-diffusion method; assay type: functional; conditions: read-out: IZ; summary of the method: as §4
Staphylococcus aureus [34] = experiment: Antimicrobial activity against Staphylococcus aureus ATCC 25923 after 24 hrs by microdilution assay; assay type: functional; conditions: ATCC 25923, 24 h
Streptococcus agalactiae [35] = experiment: Antimicrobial activity against Streptococcus agalactiae at 100 ug/mL by disc-diffusion method; assay type: functional; conditions: read-out: IZ; summary of the method: as §4
Pseudomonas aeruginosa [36] = experiment: Antimicrobial activity against Pseudomonas aeruginosa ATCC 27853 after 24 hrs by microdilution assay; assay type: functional; conditions: ATCC 27853, 24 h

Structure (SMILES) | viability at 100 µM [1] | logKw [2] | viability at 1 µM (HeLa [3]) | logKw [4] | viability at 50 µM [5] | viability at 50 µM [6] | logKw [7] | viability at 1 µM [8] | viability at 100 µM [9] | viability at 100 µM (HeLa [10]) | viability at 50 µM (HeLa [11]) | viability at 1 µM [12] | zone of inhibition at 100 µg/mL (Klebsiella aerogenes [13]) | zone of inhibition at 100 µg/mL (Streptococcus pyogenes [14]) | zone of inhibition at 200 µg/mL (Streptococcus pyogenes [15]) | zone of inhibition at 100 µg/mL [16] | zone of inhibition at 100 µg/mL (Klebsiella pneumoniae [17]) | zone of inhibition at 200 µg/mL (Klebsiella aerogenes [18]) | zone of inhibition at 200 µg/mL (Candida albicans [19]) | zone of inhibition at 100 µg/mL (Staphylococcus aureus [20]) | further results
COc1ccc(N2CCn3cnnc32)cc1 | 89.3% | 1.87 | 93% | 1.56 | 96.5% | 95.2% | 1.22 | 105% | 91.3% | 80.6% | 91.7% | 102% | – | – | – | – | – | – | – | – | –
Cc1ccc(N2CCn3c(COc4ccc(Cl)cc4C)nnc32)cc1 | 62.1% | 1.58 | 95.1% | 1 | 27.7% | 56.9% | 1.1 | 74.9% | 25.4% | 75.6% | 75.2% | 85.5% | 0 mm | 0 mm | 0 mm | 11 mm | 0 mm | 0 mm | 0 mm | 11 mm | zone of inhibition at 100 µg/mL (Pseudomonas aeruginosa [21]): 0 mm; zone of inhibition at 200 µg/mL (Klebsiella pneumoniae [22]): 0 mm; zone of inhibition at 200 µg/mL (Escherichia coli [23]): 0 mm; zone of inhibition at 200 µg/mL (Pseudomonas aeruginosa [24]): 0 mm; zone of inhibition at 200 µg/mL (Proteus vulgaris [25]): 0 mm; zone of inhibition at 200 µg/mL [26]: 17 mm; zone of inhibition at 100 µg/mL (Candida albicans [27]): 0 mm; zone of inhibition at 200 µg/mL (Staphylococcus aureus [28]): 17 mm; zone of inhibition at 100 µg/mL (Aspergillus sp. [29]): 0 mm; zone of inhibition at 200 µg/mL (Aspergillus sp. [30]): 0 mm; zone of inhibition at 100 µg/mL (Proteus vulgaris [31]): 0 mm; zone of inhibition at 200 µg/mL (Streptococcus agalactiae [32]): 0 mm; zone of inhibition at 100 µg/mL (Escherichia coli [33]): 0 mm; MIC (Staphylococcus aureus [34]): 44 µM (≈ 15.6 µg/mL); zone of inhibition at 100 µg/mL (Streptococcus agalactiae [35]): 0 mm
Clc1ccc(OCc2nnc3n2CCN3c2ccc(Cl)c(Cl)c2)c(Cl)c1 | – | 6 | – | 3.32 | – | – | 4.61 | – | – | – | – | – | 0 mm | 0 mm | 0 mm | 0 mm | 0 mm | 11 mm | 0 mm | 0 mm | MIC (Pseudomonas aeruginosa [36]): 36.3 µM (≈ 15.6 µg/mL); zone of inhibition at 100 µg/mL (Pseudomonas aeruginosa [21]): 11 mm; zone of inhibition at 200 µg/mL (Klebsiella pneumoniae [22]): 11 mm; zone of inhibition at 200 µg/mL (Escherichia coli [23]): 0 mm; zone of inhibition at 200 µg/mL (Pseudomonas aeruginosa [24]): 17 mm; zone of inhibition at 200 µg/mL (Proteus vulgaris [25]): 17 mm; zone of inhibition at 200 µg/mL [26]: 0 mm; zone of inhibition at 100 µg/mL (Candida albicans [27]): 0 mm; zone of inhibition at 200 µg/mL (Staphylococcus aureus [28]): 0 mm; zone of inhibition at 100 µg/mL (Aspergillus sp. [29]): 0 mm; zone of inhibition at 200 µg/mL (Aspergillus sp. [30]): 0 mm; zone of inhibition at 100 µg/mL (Proteus vulgaris [31]): 11 mm; zone of inhibition at 200 µg/mL (Streptococcus agalactiae [32]): 0 mm; zone of inhibition at 100 µg/mL (Escherichia coli [33]): 0 mm; zone of inhibition at 100 µg/mL (Streptococcus agalactiae [35]): 0 mm
O=C(N[C@H](CO)[C@H](O)c1ccc([N+](=O)[O-])cc1)C(Cl)Cl [CHLORAMPHENICOL] | – | – | – | – | – | – | – | – | – | – | – | – | – | – | – | – | – | – | – | – | MIC (Pseudomonas aeruginosa [36]): > 387 µM; MIC (Staphylococcus aureus [34]): 12.4 µM (≈ 4.01 µg/mL)

— ChEMBL document CHEMBL1149773, “Synthesis, determination of the lipophilicity, anticancer and antimicrobial properties of some fused 1,2,4-triazole derivatives” (Eur J Med Chem, 2008)
